In ChEMBL document CHEMBL1133647, “Discovery of a potent, highly selective, and orally efficacious small-molecule activator of the insulin receptor” (J Med Chem, 2000):
pEC50: −log10 of the molar value. Each block holds one molecule with its values, some of them ahead of it. The source made the active and inactive calls. Unless noted, the calls are words filed in the database; no cut-off is given here.

What was measured:
[1] = target: Epidermal growth factor receptor (Homo sapiens) (UniProt P00533); assay: Percent epidermal growth factor receptor (EGFR) activity at 30 uM; format: functional
In short: (§1)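 EGFR counterscreen: cell-based receptor activation assay run like the CHO IR assay (20 min compound exposure, lysate capture, radiometric kinase readout). Compound tested at 30 uM; result as % of control response to 100 nM EGF.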

Insulin receptor [2] = target: T1, Insulin receptor (Homo sapiens, UniProt P06213); assay: Activation of human insulin receptor tyrosine kinase (IRTK)
In short: (§2)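 CHO cells stably transfected with human insulin receptor, plated 150 000 cells/well for 24 h, serum-starved 2 h, then exposed to compound 20 min at 37 °C. Lysate IR captured on anti-IR antibody wells (16 h, 4 °C), kinase reaction 40 min at 25 °C, radioactivity on phosphocellulose filters. Activity as % of maximal response to 100 nM insulin.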

[3] = target: Insulin-like growth factor 1 receptor (Homo sapiens) (UniProt P08069); assay: Percent insulin like growth factor receptor(IGFIR) activity at 30 uM; format: functional
In short: (§3)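 IGFIR counterscreen: cell-based receptor activation assay run like the CHO IR assay (20 min compound exposure, lysate capture, radiometric kinase readout). Compound tested at 30 uM; result as % of control response to 100 nM IGFI.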

[4] = target: Platelet-derived growth factor receptor beta (Homo sapiens) (UniProt P09619); assay: Percent platelet derived growth factor receptor (PDGFR) activity at 30 uM (NS = less than 5% activation); format: functional
In short: (§4)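 PDGFR counterscreen: cell-based receptor activation assay run like the CHO IR assay (20 min compound exposure, lysate capture, radiometric kinase readout). Compound tested at 30 uM; result as % of control response to 100 nM PDGF.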

[5] = target: Epidermal growth factor receptor (Homo sapiens) (UniProt P00533); assay: Percent epidermal growth factor receptor (EGFR) activity at 30 uM (NS = less than 5% activation); format: functional; in short: as §1
[6] = target: Insulin-like growth factor 1 receptor (Homo sapiens) (UniProt P08069); assay: Percent insulin like growth factor receptor(IGFIR) activity at 30 uM (NS = less than 5% activation); format: functional; in short: as §3
[7] = plasma clearance in preclinical species was measured after Intravenous administration at the given dose (0.05 mg/kg) in rat; format: ADME, organism-based; conditions: read-out: Clp
In short: (§5)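 Male rats, beagle dogs and rhesus monkeys dosed iv in ethanol/PEG400/water (1:3:6, v/v/v), n = 2. Plasma extracted and drug quantified by LC-MS/MS (LOQ = 8-100 ng/mL) against a dihydroxybenzoquinone internal standard.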

Canis familiaris [8] = assay: plasma clearance in preclinical species was measured after Intravenous administration at the given dose (0.1 mg/kg) in dog; format: ADME, organism-based, Canis lupus familiaris; conditions: in vivo; in short: as §5
[9] = plasma clearance in preclinical species was measured after Intravenous administration at the given dose (0.01 mg/kg) in monkey; format: ADME, organism-based; conditions: simiiformes, in vivo; in short: as §5
[10] = maximum concentration in plasma in preclinical species was measured after oral administration at the given dose (0.5 mg/kg) in dog; format: ADME, organism-based, Canis lupus familiaris; design: dose 0.5 mg/kg, route oral
In short: (§6)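 Beagle dogs or rhesus monkeys (male) dosed orally at 0.5 mg/kg as a 0.5% methylcellulose suspension with 0.02% sodium lauryl sulfate. Plasma extracted and drug measured by LC-MS/MS (LOQ = 8-100 ng/mL) with an internal standard; bioavailability relative to iv dosing.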

[11] = maximum concentration in plasma in preclinical species was measured after oral administration at the given dose (0.5 mg/kg) in monkey; format: ADME, organism-based; design: dose 0.5 mg/kg, route oral; conditions: simiiformes; in short: as §6
[12] = maximum concentration in plasma in preclinical species was measured after oral administration at the given dose (0.5 mg/kg) in rat; format: ADME, organism-based; design: dose 0.5 mg/kg, route oral
In short: (§7)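 Male rats dosed orally at 0.5 mg/kg in ethanol/PEG400/water (1:3:6, v/v/v). Plasma extracted and drug measured by LC-MS/MS (LOQ = 8-100 ng/mL) with an internal standard; bioavailability relative to iv dosing.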

[13] = area under curve in preclinical species was measured after oral administration at the given dose (0.5 mg/kg) in monkey; format: ADME, organism-based; conditions: simiiformes, in vivo; in short: as §6
[14] = area under curve in preclinical species was measured after Intravenous administration at the given dose (0.01 mg/kg) in monkey; format: ADME, organism-based; conditions: simiiformes, in vivo; in short: as §5
[15] = area under curve in preclinical species was measured after Intravenous administration at the given dose (0.05 mg/kg) in rat; format: ADME, organism-based; conditions: in vivo; in short: as §5
[16] = area under curve in preclinical species was measured after Intravenous administration at the given dose (0.1 mg/kg) in dog; format: ADME, organism-based, Canis lupus familiaris; conditions: in vivo; in short: as §5
[17] = area under curve in preclinical species was measured after oral administration at the given dose (0.5 mg/kg) in dog; format: ADME, organism-based, Canis lupus familiaris; conditions: in vivo; in short: as §6
[18] = bioavailability in preclinical species was measured after oral administration at the given dose (0.5 mg/kg) in dog; format: ADME, organism-based, Canis lupus familiaris; conditions: in vivo; in short: as §6
[19] = bioavailability in preclinical species was measured after oral administration at the given dose (0.5 mg/kg) in monkey; format: ADME, organism-based; conditions: primates, in vivo; in short: as §6
[20] = terminal half life in preclinical species was measured after Intravenous administration at the given dose (0.01 mg/kg) in monkey; format: ADME, organism-based; conditions: simiiformes, in vivo; in short: as §5
[21] = terminal half life in preclinical species was measured after Intravenous administration at the given dose (0.05 mg/kg) in rat; format: ADME, organism-based; conditions: in vivo; in short: as §5
Canis familiaris [22] = assay: terminal half life in preclinical species was measured after Intravenous administration at the given dose (0.1 mg/kg) in dog; format: ADME, organism-based, Canis lupus familiaris; conditions: in vivo; in short: as §5
[23] = volume of distribution in preclinical species was measured after Intravenous administration at the given dose (0.01 mg/kg) in monkey; format: ADME, organism-based; conditions: simiiformes, in vivo; in short: as §5
[24] = volume of distribution in preclinical species was measured after Intravenous administration at the given dose (0.05 mg/kg) in rat; format: ADME, organism-based; conditions: in vivo, read-out: Vdss; in short: as §5
Canis familiaris [25] = assay: volume of distribution in preclinical species was measured after Intravenous administration at the given dose (0.1 mg/kg) in dog; format: ADME, organism-based, Canis lupus familiaris; conditions: in vivo; in short: as §5
[26] = Time taken for maximum concentration in preclinical species was measured after oral administration at the given dose (0.5 mg/kg) in dog; format: ADME, organism-based, Canis lupus familiaris; conditions: in vivo; in short: as §6
[27] = Time taken for maximum concentration in preclinical species was measured after oral administration at the given dose (0.5 mg/kg) in monkey; format: ADME, organism-based; conditions: simiiformes, in vivo; in short: as §6
[28] = Time taken for maximum concentration in preclinical species was measured after oral administration at the given dose (0.5 mg/kg) in rat; format: ADME, organism-based; conditions: in vivo; in short: as §7
Mus musculus [29] = assay: Blood glucose concentration at predosing of 10 mpk; format: functional, organism-based
In short: (§8)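 Male ob/ob mice, 12 weeks old, with ob/+ lean controls, housed 7–9 per cage on chow and water ad libitum. Daily oral gavage of compound or vehicle (0.5% methylcellulose). Food was removed 0–6 h after dosing on days 1 and 2, then fed ad libitum. Blood glucose was taken before dosing and at 24 h after dosing, n = 10/group.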

Mus musculus [30] = organism: Mus musculus; assay: Blood glucose level for the age- and sex-matched ob/+ lean mice; format: functional, organism-based; in short: as §8
Mus musculus [31] = assay: Decrease in blood glucose concentration at 24 hr postdosing of 10 mpk; format: functional, organism-based; in short: as §8
Mus musculus [32] = assay: Percent reduction of blood glucose level in a dose-dependent manner at 0.1 mpk administered once daily for 8-14 days by gavage to ad libitum fed animals; format: functional
Mus musculus [33] = assay: Percent reduction of blood glucose level in a dose-dependent manner at 1 mpk administered once daily for 8-14 days by gavage to ad libitum fed animals; format: functional
Mus musculus [34] = assay: Percent reduction of blood glucose level in a dose-dependent manner at 10 mpk administered once daily for 8-14 days by gavage to ad libitum fed animals; format: functional
[35] = bioavailability in preclinical species was measured after oral administration at the given dose (0.5 mg/kg) in rat; format: ADME, organism-based; conditions: in vivo; in short: as §7
[36] = target: Platelet-derived growth factor receptor beta (Homo sapiens) (UniProt P09619); assay: Percent platelet derived growth factor receptor (PDGFR) activity at 30 uM; format: functional; in short: as §4
Insulin receptor [37] = target: T1, Insulin receptor; assay: Activation of human insulin receptor tyrosine kinase (NA = inactive up to 100 uM); in short: as §2
[38] = target: Insulin-like growth factor 1 receptor (Homo sapiens) (UniProt P08069); assay: Percent insulin like growth factor receptor(IGFIR) activity at 30 uM ( NS = less than 5% activation); format: functional; in short: as §3

T1 sequence (P06213 28-758 limits assumed): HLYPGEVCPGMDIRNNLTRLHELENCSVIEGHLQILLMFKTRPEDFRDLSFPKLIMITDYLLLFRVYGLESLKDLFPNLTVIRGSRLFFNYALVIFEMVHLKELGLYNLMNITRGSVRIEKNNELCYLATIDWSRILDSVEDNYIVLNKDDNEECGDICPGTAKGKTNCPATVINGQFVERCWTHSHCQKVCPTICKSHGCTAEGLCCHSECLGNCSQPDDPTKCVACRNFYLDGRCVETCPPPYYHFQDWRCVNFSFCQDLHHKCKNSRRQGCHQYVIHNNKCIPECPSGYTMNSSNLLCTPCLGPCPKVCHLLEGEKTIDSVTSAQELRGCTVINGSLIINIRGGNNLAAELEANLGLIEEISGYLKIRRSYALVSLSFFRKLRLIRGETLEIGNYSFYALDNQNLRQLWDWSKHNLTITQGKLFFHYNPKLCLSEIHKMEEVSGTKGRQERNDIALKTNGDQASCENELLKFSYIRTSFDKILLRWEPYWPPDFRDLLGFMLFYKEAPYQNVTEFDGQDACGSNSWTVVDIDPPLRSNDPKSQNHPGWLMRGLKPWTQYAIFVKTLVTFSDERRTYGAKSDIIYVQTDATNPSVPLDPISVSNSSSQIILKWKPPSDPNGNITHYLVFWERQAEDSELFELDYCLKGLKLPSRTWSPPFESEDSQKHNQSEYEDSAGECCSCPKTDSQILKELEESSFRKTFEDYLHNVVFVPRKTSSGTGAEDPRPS
T1 sequence (P06213 763-1382 limits assumed): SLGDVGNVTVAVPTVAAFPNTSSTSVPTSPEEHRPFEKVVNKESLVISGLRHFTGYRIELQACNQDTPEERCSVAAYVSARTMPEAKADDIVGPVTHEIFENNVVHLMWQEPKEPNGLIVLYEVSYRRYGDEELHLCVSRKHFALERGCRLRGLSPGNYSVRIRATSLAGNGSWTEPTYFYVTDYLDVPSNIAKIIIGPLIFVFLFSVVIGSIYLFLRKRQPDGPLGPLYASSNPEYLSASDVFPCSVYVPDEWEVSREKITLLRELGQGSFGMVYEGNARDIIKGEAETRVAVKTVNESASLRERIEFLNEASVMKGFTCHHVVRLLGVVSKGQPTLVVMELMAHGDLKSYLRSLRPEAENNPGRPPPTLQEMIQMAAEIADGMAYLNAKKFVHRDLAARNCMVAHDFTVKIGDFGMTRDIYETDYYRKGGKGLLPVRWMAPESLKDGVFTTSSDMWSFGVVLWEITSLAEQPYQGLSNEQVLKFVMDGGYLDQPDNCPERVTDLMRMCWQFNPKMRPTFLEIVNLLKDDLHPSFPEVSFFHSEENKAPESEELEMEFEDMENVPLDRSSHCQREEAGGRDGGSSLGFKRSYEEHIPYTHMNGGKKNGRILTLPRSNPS
Sequence of Insulin-like growth factor 1 receptor (Homo sapiens) (P08069 31-736 limits assumed): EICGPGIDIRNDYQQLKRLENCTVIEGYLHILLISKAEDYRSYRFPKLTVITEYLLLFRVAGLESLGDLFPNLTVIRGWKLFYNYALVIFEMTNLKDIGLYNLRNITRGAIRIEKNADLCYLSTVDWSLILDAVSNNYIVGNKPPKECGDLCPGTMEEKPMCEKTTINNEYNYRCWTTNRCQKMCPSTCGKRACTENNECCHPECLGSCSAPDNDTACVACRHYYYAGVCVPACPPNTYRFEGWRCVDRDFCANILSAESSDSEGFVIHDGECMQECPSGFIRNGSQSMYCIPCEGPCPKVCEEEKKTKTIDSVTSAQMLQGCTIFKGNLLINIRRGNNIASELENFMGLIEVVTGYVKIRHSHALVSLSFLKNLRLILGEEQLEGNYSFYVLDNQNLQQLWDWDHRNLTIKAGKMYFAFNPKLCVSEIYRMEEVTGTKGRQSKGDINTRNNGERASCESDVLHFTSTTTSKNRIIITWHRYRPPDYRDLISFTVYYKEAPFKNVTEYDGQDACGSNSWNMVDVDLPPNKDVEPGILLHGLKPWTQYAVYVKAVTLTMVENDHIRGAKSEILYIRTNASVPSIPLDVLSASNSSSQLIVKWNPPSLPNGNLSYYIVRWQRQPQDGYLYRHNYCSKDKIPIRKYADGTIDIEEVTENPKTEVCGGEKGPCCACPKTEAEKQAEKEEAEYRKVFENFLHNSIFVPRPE
Sequence of Insulin-like growth factor 1 receptor (Homo sapiens) (P08069 741-1367 limits assumed): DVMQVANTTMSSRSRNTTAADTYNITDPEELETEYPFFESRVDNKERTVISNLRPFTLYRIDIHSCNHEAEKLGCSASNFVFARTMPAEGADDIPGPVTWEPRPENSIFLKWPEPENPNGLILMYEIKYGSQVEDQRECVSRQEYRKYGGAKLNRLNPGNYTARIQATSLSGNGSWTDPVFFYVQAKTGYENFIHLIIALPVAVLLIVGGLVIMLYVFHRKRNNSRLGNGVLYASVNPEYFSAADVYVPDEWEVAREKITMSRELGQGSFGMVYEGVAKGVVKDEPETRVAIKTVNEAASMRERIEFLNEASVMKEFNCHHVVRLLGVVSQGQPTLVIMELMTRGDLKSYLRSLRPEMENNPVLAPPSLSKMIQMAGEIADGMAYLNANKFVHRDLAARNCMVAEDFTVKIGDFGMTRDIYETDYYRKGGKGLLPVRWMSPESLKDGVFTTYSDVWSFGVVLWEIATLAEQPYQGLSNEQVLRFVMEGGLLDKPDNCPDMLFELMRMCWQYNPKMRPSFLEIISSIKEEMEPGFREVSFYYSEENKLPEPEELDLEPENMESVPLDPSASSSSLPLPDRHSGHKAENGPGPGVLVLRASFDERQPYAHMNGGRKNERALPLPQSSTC
Sequence of Platelet-derived growth factor receptor beta (Homo sapiens) (P09619 whole entry): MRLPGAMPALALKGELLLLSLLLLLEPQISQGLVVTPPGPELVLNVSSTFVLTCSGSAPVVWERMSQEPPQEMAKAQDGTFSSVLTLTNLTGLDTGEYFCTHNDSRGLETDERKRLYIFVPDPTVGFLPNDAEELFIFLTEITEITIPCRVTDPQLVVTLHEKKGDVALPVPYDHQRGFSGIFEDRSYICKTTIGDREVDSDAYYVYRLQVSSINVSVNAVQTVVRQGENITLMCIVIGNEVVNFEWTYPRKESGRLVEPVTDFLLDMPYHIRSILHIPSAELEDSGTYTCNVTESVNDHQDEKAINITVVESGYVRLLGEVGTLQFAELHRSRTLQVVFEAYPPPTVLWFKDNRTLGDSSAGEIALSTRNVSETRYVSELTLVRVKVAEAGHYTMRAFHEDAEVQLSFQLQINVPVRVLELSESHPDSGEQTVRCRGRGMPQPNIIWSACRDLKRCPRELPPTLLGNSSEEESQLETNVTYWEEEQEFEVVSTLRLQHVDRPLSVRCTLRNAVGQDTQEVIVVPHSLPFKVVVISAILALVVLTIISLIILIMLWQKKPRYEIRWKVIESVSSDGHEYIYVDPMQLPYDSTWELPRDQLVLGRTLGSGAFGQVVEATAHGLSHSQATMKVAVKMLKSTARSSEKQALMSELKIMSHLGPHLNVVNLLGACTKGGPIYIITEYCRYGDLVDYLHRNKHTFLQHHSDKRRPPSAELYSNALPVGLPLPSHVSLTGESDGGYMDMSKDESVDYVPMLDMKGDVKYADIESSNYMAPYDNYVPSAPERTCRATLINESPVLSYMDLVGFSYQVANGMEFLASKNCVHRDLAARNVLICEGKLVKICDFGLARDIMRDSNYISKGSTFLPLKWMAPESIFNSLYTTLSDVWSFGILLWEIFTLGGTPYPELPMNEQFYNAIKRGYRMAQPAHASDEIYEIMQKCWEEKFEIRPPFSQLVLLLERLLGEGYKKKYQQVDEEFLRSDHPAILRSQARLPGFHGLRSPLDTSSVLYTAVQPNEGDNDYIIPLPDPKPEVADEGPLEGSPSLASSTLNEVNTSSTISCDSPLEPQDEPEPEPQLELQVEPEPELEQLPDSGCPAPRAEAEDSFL
Sequence of Epidermal growth factor receptor (Homo sapiens) (P00533 whole entry): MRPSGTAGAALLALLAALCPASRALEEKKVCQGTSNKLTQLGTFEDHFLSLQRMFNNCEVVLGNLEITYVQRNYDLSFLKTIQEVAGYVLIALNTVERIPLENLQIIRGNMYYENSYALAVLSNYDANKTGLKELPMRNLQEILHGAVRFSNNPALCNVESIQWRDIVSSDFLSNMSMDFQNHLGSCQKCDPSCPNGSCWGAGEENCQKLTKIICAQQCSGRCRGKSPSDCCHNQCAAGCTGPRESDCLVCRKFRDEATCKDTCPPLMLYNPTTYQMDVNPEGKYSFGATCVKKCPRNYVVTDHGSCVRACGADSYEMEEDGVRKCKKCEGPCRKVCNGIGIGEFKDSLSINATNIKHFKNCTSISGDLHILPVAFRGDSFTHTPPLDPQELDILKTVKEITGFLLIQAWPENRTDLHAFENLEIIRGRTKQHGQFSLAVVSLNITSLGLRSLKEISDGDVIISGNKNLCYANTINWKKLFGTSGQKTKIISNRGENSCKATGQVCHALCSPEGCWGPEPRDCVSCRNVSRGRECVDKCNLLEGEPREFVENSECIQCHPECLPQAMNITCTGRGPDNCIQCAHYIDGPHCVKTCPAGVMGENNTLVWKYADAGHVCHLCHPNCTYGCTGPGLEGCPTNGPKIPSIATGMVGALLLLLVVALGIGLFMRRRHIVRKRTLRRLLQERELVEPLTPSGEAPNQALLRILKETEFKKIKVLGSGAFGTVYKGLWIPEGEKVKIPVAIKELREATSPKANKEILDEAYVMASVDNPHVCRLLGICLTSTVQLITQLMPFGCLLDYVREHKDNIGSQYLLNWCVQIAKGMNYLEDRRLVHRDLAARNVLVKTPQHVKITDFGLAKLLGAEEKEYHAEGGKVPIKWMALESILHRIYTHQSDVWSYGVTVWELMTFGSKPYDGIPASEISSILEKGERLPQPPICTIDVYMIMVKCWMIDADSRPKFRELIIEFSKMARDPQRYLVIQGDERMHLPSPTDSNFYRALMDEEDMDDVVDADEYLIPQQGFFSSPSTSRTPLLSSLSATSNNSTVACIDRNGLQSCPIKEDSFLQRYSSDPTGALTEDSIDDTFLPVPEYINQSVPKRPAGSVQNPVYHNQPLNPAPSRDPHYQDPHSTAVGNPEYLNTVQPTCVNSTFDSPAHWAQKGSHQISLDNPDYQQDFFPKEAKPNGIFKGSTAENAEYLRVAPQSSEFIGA

SMILES: O=C1C(O)=C(c2ccc3ccccc3c2)C(=O)C(O)=C1c1ccccc1
pEC50 (Insulin receptor [2]): 4.52
Activation [6]: inactive
Activation [4]: inactive

SMILES: O=C1C(O)=C(c2cccc3ccccc23)C(=O)C(O)=C1c1ccccc1
pEC50 (Insulin receptor [2]): 5.22
Activation [6]: inactive
Activation [4]: inactive

SMILES: Cn1cc(C2=C(O)C(O)=C(c3ccccc3)C(=O)C2=O)c2ccccc21
clearance [7]: 2.28 mL/h/kg
Clp (Canis familiaris [8]): 1.14 mL/h/kg
Clp [9]: 1.2 mL/h/kg
Cmax [10]: 5270 ng/mL
Cmax [11]: 7590 ng/mL
Cmax [12]: 4880 ng/mL
AUC [13]: 278000 ng·h/mL
AUC [14]: 8370 ng·h/mL
AUC [15]: 21800 ng·h/mL
AUC [16]: 89800 ng·h/mL
AUC [17]: 266000 ng·h/mL
bioavailability [18]: 59.2%
bioavailability [19]: 66.5%
T1/2 [20]: 66 h
half-life [21]: 32 h
T1/2 (Canis familiaris [22]): 93.5 h
Vdss [23]: 0.31 L/kg
Vd [24]: 0.1 L/kg
Vdss (Canis familiaris [25]): 0.56 L/kg
Tmax [26]: 2.5 h
Tmax [27]: 8 h
Tmax [28]: 10 h
Activation [5]: inactive
pEC50 (Insulin receptor [2]): 6.52
Activation [6]: inactive
Activation [4]: inactive
Concentration (Mus musculus [29]): 233 mg/dL
Concentration (Mus musculus [30]): 143 mg/dL
Concentration (Mus musculus [31]): 150 mg/dL
Reduction (Mus musculus [32]): 29%
Reduction (Mus musculus [33]): 47%
Reduction (Mus musculus [34]): 84%
bioavailability [35]: 79.3%

SMILES: C=CC(C)(C)c1[nH]c2ccccc2c1C1=C(O)C(O)=C(c2c[nH]c3c(CC=C(C)C)cccc23)C(=O)C1=O
Activation [1]: 15%
pEC50 (Insulin receptor [2]): 5.30
Activation [3]: 38%
Activation [36]: 6%

SMILES: Cc1cccc2c(C3=C(O)C(O)=C(c4c[nH]c5ccccc45)C(=O)C3=O)c[nH]c12
Activation [1]: 25%
pEC50 (Insulin receptor [2]): 5.15
Activation [3]: 32%

SMILES: COc1ccc(C2=C(O)C(O)=C(c3ccccc3)C(=O)C2=O)cc1
Activation [5]: inactive
EC50 (Insulin receptor [37]): Not Active
Activation [38]: inactive
Activation [4]: inactive

More lines, now with the values ahead:

Activation [1]: 20%
pEC50 (Insulin receptor [2]): 6.52
Activation [3]: 41%
Activation [4]: inactive
SMILES: O=C1C(O)=C(c2c[nH]c3ccccc23)C(=O)C(O)=C1c1ccccc1

Activation [5]: inactive
pEC50 (Insulin receptor [2]): 5.82
Activation [6]: inactive
Activation [4]: inactive
SMILES: O=C1C(O)=C(c2coc3ccccc23)C(=O)C(O)=C1c1ccccc1

Activation [5]: inactive
pEC50 (Insulin receptor [2]): 6.00
Activation [6]: inactive
Activation [4]: inactive
SMILES: O=C1C(O)=C(c2csc3ccccc23)C(=O)C(O)=C1c1ccccc1
